Data published in ChEMBL document CHEMBL3108709, “Diversity-oriented synthesis yields a new drug lead for treatment of chagas disease” (ACS Med Chem Lett, 2014).
Values after ≈ are worked out from the molar mass of the structure shown. Each block holds one molecule with its values, some of them ahead of it. Active and inactive are the calls of the source. No cut-off for these calls is given here.

Experiments:
Trypanosoma cruzi [1] = assay: Antitrypanosomal activity against Trypanosoma cruzi Tulahuen infected in mouse NIH/3T3 cells assessed as multimode parasite growth inhibition after 4 days by beta-galactosidase reporter gene assay; format: functional, organism-based; conditions: NIH3T3, 96 h
Outline: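 Recombinant Tulahuen T. cruzi stably expressing a beta-galactosidase reporter, cocultured with mouse NIH/3T3 fibroblast host cells. Compounds added to host cells before infection with parasites; growth inhibition read by reporter; IC50 in nM.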

[2] = Plasma protein binding in human; format: ADME, cell-free; conditions: read-out: PPB (converted)
[3] = Solubility of the compound in phosphate buffer saline; format: physicochemical
[4] = Metabolic stability in mouse microsomes assessed as compound remaining at 1 uM after 1 hr; format: ADME, Microsome; conditions: read-out: Stability
Outline: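 Mouse liver microsomes incubated 1 h with compound at 1 μM; result expressed as percent of compound remaining.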

[5] = Fraction unbound in human plasma; format: ADME, cell-free
Trypanosoma cruzi [6] = assay: Antitrypanosomal activity against amastigote stage of Trypanosoma cruzi Tulahuen infected in rat L6 cells assessed as parasite growth inhibition after 96 hrs by beta-galactosidase reporter gene assay; format: functional, organism-based; conditions: L6, 96 h
Trypanosoma cruzi [7] = assay: Trypanocidal activity against Trypanosoma cruzi CA-I/72 infected in BESM cells assessed as parasite re-emergence at 40 nM treated for 29 days measured after 36 days; format: functional, organism-based
Outline: (§1)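 T. cruzi-infected bovine embryo skeletal muscle (BESM) cells treated with varying compound concentrations for 20 or 29 days, compound refreshed every other day, then followed up to 36 days post-treatment. Trypomastigote emergence into medium checked visually daily through treatment and post-treatment phases; no re-emergence taken as trypanocidal, delayed emergence as trypanostatic.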

Trypanosoma cruzi [8] = assay: Trypanocidal activity against Trypanosoma cruzi CA-I/72 infected in BESM cells assessed as parasite re-emergence at 40 nM measured over 29 days of drug treatment; format: functional, organism-based; outline: as §1
Trypanosoma cruzi [9] = assay: Trypanocidal activity against Trypanosoma cruzi CA-I/72 infected in BESM cells assessed as parasite re-emergence at 6.6 uM measured over 20 days of drug treatment; format: functional, organism-based; outline: as §1
Trypanosoma cruzi [10] = assay: Trypanocidal activity against Trypanosoma cruzi CA-I/72 infected in BESM cells assessed as parasite re-emergence at 6.6 uM treated for 20 days measured after 37 days; format: functional, organism-based; outline: as §1
Trypanosoma cruzi [11] = assay: Trypanocidal activity against Trypanosoma cruzi CA-I/72 infected in BESM cells assessed as parasite re-emergence at 250 nM treated for 20 days measured after 4 days; format: functional, organism-based; outline: as §1
Trypanosoma cruzi [12] = assay: Trypanocidal activity against Trypanosoma cruzi CA-I/72 infected in BESM cells assessed as parasite re-emergence at 740 nM measured over 20 days of drug treatment; format: functional, organism-based; outline: as §1
Trypanosoma cruzi [13] = assay: Trypanocidal activity against Trypanosoma cruzi CA-I/72 infected in BESM cells assessed as parasite re-emergence at 740 nM treated for 20 days measured after 37 days; format: functional, organism-based; outline: as §1
Trypanosoma cruzi [14] = assay: Trypanocidal activity against Trypanosoma cruzi CA-I/72 infected in BESM cells assessed as parasite re-emergence at 250 nM measured over 20 days of drug treatment; format: functional, organism-based; outline: as §1
Trypanosoma cruzi [15] = assay: Trypanocidal activity against Trypanosoma cruzi CA-I/72 infected in BESM cells assessed as parasite re-emergence at 370 nM measured over 29 days of drug treatment; format: functional, organism-based; outline: as §1
Plasma = assay: Metabolic stability in human plasma; format: ADME, cell-free
Trypanosoma cruzi [16] = assay: Trypanocidal activity against Trypanosoma cruzi CA-I/72 infected in BESM cells assessed as parasite re-emergence at 370 nM treated for 29 days measured after 36 days; format: functional, organism-based; outline: as §1

SMILES: C[C@H]1CN([C@@H](C)CO)C(=O)c2cccc(NC(=O)c3ccncc3)c2O[C@@H]1CN(C)Cc1c(Cl)cccc1Cl
IC50 (Trypanosoma cruzi [1]): 445 nM

SMILES: C[C@@H]1CN([C@H](C)CO)C(=O)c2cccc(NC(=O)c3ccncc3)c2O[C@@H]1CN(C)Cc1ccc(Oc2ccccc2)cc1
fraction unbound [2]: 0.05
solubility [3]: 86 µM (≈ 51.1 µg/mL)
remaining at 1 h, 1 µM [4]: < 1%
IC50 (Trypanosoma cruzi [1]): 260 nM
fraction unbound [5]: 0.05
IC50 (Trypanosoma cruzi [6]): 1200 nM

SMILES: COc1ccccc1CN(C)C[C@H]1Oc2c(NC(=O)c3ccncc3)cccc2C(=O)N([C@@H](C)CO)C[C@@H]1C
IC50 (Trypanosoma cruzi [1]): 78 nM

SMILES: C[C@H]1CN([C@@H](C)CO)C(=O)c2cccc(NC(=O)c3ccncc3)c2O[C@@H]1CN(C)Cc1ccccc1C(F)(F)F
IC50 (Trypanosoma cruzi [1]): 34 nM

SMILES: C[C@H]1CN([C@@H](C)CO)C(=O)c2cccc(NC(=O)c3ccncc3)c2O[C@@H]1CN(C)Cc1ccncc1
solubility [3]: 100 µM (≈ 50.4 µg/mL)
IC50 (Trypanosoma cruzi [1]): > 32000 nM

SMILES: CC(C)N1C[C@H](C)[C@@H](CN(C)Cc2ccc(Oc3ccccc3)cc2)Oc2c(NC(=O)c3cccnc3)cccc2C1=O
IC50 (Trypanosoma cruzi [1]): 45 nM

SMILES: COc1ccc(CN(C)C[C@H]2Oc3c(NC(=O)c4ccncc4)cccc3C(=O)N([C@@H](C)CO)C[C@@H]2C)cc1
IC50 (Trypanosoma cruzi [1]): 127 nM

SMILES: C[C@H]1CN([C@@H](C)CO)C(=O)c2cccc(NC(=O)c3ccncc3)c2O[C@@H]1CN(C)Cc1cc(Cl)ccc1Cl
IC50 (Trypanosoma cruzi [1]): 57 nM

SMILES: CC(C)N1C[C@H](C)[C@@H](CN(C)Cc2ccc(Oc3ccccc3)cc2)Oc2c(NC(=O)C3CCNCC3)cccc2C1=O
IC50 (Trypanosoma cruzi [1]): 1000 nM

SMILES: O=C(Cn1ccnc1[N+](=O)[O-])NCc1ccccc1
Activity (Trypanosoma cruzi [9]): Active
Activity (Trypanosoma cruzi [10]): Active

SMILES: C[C@H]1CN([C@@H](C)CO)C(=O)c2cccc(NC(=O)c3ccncc3)c2O[C@@H]1CN(C)Cc1ccc(Cl)cc1Cl
IC50 (Trypanosoma cruzi [1]): 27 nM

SMILES: C[C@@H]1CN([C@@H](C)CO)C(=O)c2cccc(NC(=O)c3ccncc3)c2O[C@@H]1CN(C)Cc1ccc(Oc2ccccc2)cc1
fraction unbound [2]: 0.05
solubility [3]: 87 µM (≈ 51.7 µg/mL)
remaining at 1 h, 1 µM [4]: < 1%
IC50 (Trypanosoma cruzi [1]): 450 nM
fraction unbound [5]: 0.05
IC50 (Trypanosoma cruzi [6]): 670 nM

SMILES: CC(C)N1C[C@H](C)[C@@H](CN(C)Cc2ccccc2Cl)Oc2c(NC(=O)c3ccncc3)cccc2C1=O
IC50 (Trypanosoma cruzi [1]): 45 nM

SMILES: CC(C)N1C[C@H](C)[C@@H](CN(C)Cc2ccc(Oc3ccccc3)cc2)Oc2c(NC(=O)C3CCN(C)CC3)cccc2C1=O
IC50 (Trypanosoma cruzi [1]): 1200 nM

SMILES: C[C@H]1CN([C@@H](C)CO)C(=O)c2cccc(NC(=O)c3ccncc3)c2O[C@@H]1CN(C)Cc1ccccc1Cl
IC50 (Trypanosoma cruzi [1]): 165 nM

SMILES: Cc1ccccc1CN(C)C[C@H]1Oc2c(NC(=O)c3ccncc3)cccc2C(=O)N([C@@H](C)CO)C[C@@H]1C
IC50 (Trypanosoma cruzi [1]): 56 nM

SMILES: CC(C)N1C[C@H](C)[C@@H](CN(C)Cc2ccc(Oc3ccccc3)cc2)Oc2c(NC(=O)c3ccccn3)cccc2C1=O
IC50 (Trypanosoma cruzi [1]): 344 nM

SMILES: COc1cccc(CN(C)C[C@H]2Oc3c(NC(=O)c4ccncc4)cccc3C(=O)N([C@@H](C)CO)C[C@@H]2C)c1
IC50 (Trypanosoma cruzi [1]): 57 nM

SMILES: C[C@H]1CN([C@@H](C)CO)C(=O)c2cccc(NC(=O)c3ccncc3)c2O[C@@H]1CN(C)Cc1ccc(F)c(F)c1
IC50 (Trypanosoma cruzi [1]): 50 nM

SMILES: CC(C)N1C[C@H](C)[C@@H](CN(C)Cc2ccc(Oc3ccccc3)cc2)Oc2c(NC(=O)c3ccccc3)cccc2C1=O
IC50 (Trypanosoma cruzi [1]): 500 nM

Second part, led by results:

IC50 (Trypanosoma cruzi [1]): 10 nM
SMILES: C[C@H]1CN([C@@H](C)CO)C(=O)c2cccc(NC(=O)c3ccncc3)c2O[C@@H]1CN(C)Cc1ccc(-c2ccccc2)cc1

IC50 (Trypanosoma cruzi [1]): 1 nM
IC50 (Trypanosoma cruzi [6]): 288 nM
SMILES: CC(C)N1C[C@H](C)[C@@H](CN(C)Cc2ccc(Oc3ccccc3)cc2)Oc2c(NC(=O)c3ccncc3)cccc2C1=O

IC50 (Trypanosoma cruzi [1]): < 1 nM
SMILES: CC(C)N1C[C@H](C)[C@@H](CN(C)Cc2ccccc2)Oc2c(NC(=O)c3ccncc3)cccc2C1=O

IC50 (Trypanosoma cruzi [1]): 1 nM
SMILES: C[C@H]1CN([C@@H](C)CO)C(=O)c2cccc(NC(=O)c3ccncc3)c2O[C@@H]1CN(C)Cc1cccc(C(F)(F)F)c1

fraction unbound [2]: 0.05
solubility [3]: 93 µM (≈ 55.3 µg/mL)
remaining at 1 h, 1 µM [4]: < 1%
IC50 (Trypanosoma cruzi [1]): 23 nM
fraction unbound [5]: 0.05
IC50 (Trypanosoma cruzi [6]): 59 nM
SMILES: C[C@H]1CN([C@@H](C)CO)C(=O)c2cccc(NC(=O)c3ccncc3)c2O[C@H]1CN(C)Cc1ccc(Oc2ccccc2)cc1
Activity (Trypanosoma cruzi [7]): Active
Activity (Trypanosoma cruzi [8]): Active

fraction unbound [2]: 0.01
solubility [3]: 1 µM (≈ 0.595 µg/mL)
remaining at 1 h, 1 µM [4]: 1%
IC50 (Trypanosoma cruzi [1]): 5 nM
IC50 (Trypanosoma cruzi [6]): 22 nM
SMILES: C[C@@H]1CN([C@H](C)CO)C(=O)c2cccc(NC(=O)c3ccncc3)c2O[C@H]1CN(C)Cc1ccc(Oc2ccccc2)cc1
Activity (Trypanosoma cruzi [7]): Active
Activity (Trypanosoma cruzi [8]): Active

IC50 (Trypanosoma cruzi [1]): 25 nM
SMILES: C[C@H]1CN([C@@H](C)CO)C(=O)c2cccc(NC(=O)c3ccncc3)c2O[C@@H]1CN(C)Cc1cccc(Cl)c1Cl

IC50 (Trypanosoma cruzi [1]): 1 nM
IC50 (Trypanosoma cruzi [6]): 61 nM
SMILES: CC(C)N1C[C@H](C)[C@@H](CN(C)Cc2ccc(Cl)cc2)Oc2c(NC(=O)c3ccncc3)cccc2C1=O

IC50 (Trypanosoma cruzi [1]): 1 nM
SMILES: C[C@H]1CN([C@@H](C)CO)C(=O)c2cccc(NC(=O)c3ccncc3)c2O[C@@H]1CN(C)Cc1ccc(Cl)cc1

IC50 (Trypanosoma cruzi [1]): 2 nM
SMILES: CC(C)N1C[C@H](C)[C@@H](CN(C)Cc2cccc(Cl)c2)Oc2c(NC(=O)c3ccncc3)cccc2C1=O

IC50 (Trypanosoma cruzi [1]): 14 nM
SMILES: Cc1ccc(CN(C)C[C@H]2Oc3c(NC(=O)c4ccncc4)cccc3C(=O)N([C@@H](C)CO)C[C@@H]2C)cc1

fraction unbound [2]: 0.01
solubility [3]: 1 µM (≈ 0.595 µg/mL)
remaining at 1 h, 1 µM [4]: 77%
IC50 (Trypanosoma cruzi [1]): 1 nM
IC50 (Trypanosoma cruzi [6]): 16 nM
SMILES: C[C@H]1CN([C@@H](C)CO)C(=O)c2cccc(NC(=O)c3ccncc3)c2O[C@@H]1CN(C)Cc1ccc(Oc2ccccc2)cc1
Activity (Trypanosoma cruzi [11]): inactive
Activity (Trypanosoma cruzi [12]): Active
Activity (Trypanosoma cruzi [7]): Active
Activity (Trypanosoma cruzi [8]): Active
Activity (Trypanosoma cruzi [13]): Active
Activity (Trypanosoma cruzi [14]): inactive

IC50 (Trypanosoma cruzi [1]): 15 nM
SMILES: C[C@H]1CN([C@@H](C)CO)C(=O)c2cccc(NC(=O)c3ccncc3)c2O[C@@H]1CN(C)Cc1cccc(Cl)c1

fraction unbound [2]: 0.01
solubility [3]: 1 µM (≈ 0.595 µg/mL)
remaining at 1 h, 1 µM [4]: 2%
IC50 (Trypanosoma cruzi [1]): 1 nM
IC50 (Trypanosoma cruzi [6]): 24 nM
SMILES: C[C@@H]1CN([C@@H](C)CO)C(=O)c2cccc(NC(=O)c3ccncc3)c2O[C@H]1CN(C)Cc1ccc(Oc2ccccc2)cc1
Activity (Trypanosoma cruzi [7]): Active
Activity (Trypanosoma cruzi [8]): Active

IC50 (Trypanosoma cruzi [1]): 1 nM
SMILES: Cc1cccc(CN(C)C[C@H]2Oc3c(NC(=O)c4ccncc4)cccc3C(=O)N([C@@H](C)CO)C[C@@H]2C)c1

solubility [3]: 64 µM (≈ 36.6 µg/mL)
IC50 (Trypanosoma cruzi [1]): < 1 nM
IC50 (Trypanosoma cruzi [6]): 83 nM
SMILES: C[C@H]1CN([C@@H](C)CO)C(=O)c2cccc(NC(=O)c3ccncc3)c2O[C@@H]1CN(C)Cc1ccc(Cl)c(Cl)c1

IC50 (Trypanosoma cruzi [1]): 1 nM
SMILES: C[C@H]1CN([C@@H](C)CO)C(=O)c2cccc(NC(=O)c3ccncc3)c2O[C@@H]1CN(C)Cc1ccc(Cl)c(F)c1

fraction unbound [2]: 0.01
solubility [3]: 2 µM (≈ 1.19 µg/mL)
remaining at 1 h, 1 µM [4]: 70%
IC50 (Trypanosoma cruzi [1]): 2 nM
IC50 (Trypanosoma cruzi [6]): 31 nM
SMILES: C[C@H](CO)N1C[C@H](C)[C@@H](CN(C)Cc2ccc(Oc3ccccc3)cc2)Oc2c(NC(=O)c3ccncc3)cccc2C1=O

IC50 (Trypanosoma cruzi [1]): 10 nM
SMILES: C[C@H]1CN([C@@H](C)CO)C(=O)c2cccc(NC(=O)c3ccncc3)c2O[C@@H]1CN(C)Cc1cc(Cl)cc(Cl)c1

IC50 (Trypanosoma cruzi [1]): 13 nM
IC50 (Trypanosoma cruzi [6]): 422 nM
SMILES: C[C@H]1CN([C@@H](C)CO)C(=O)c2cccc(NC(=O)c3ccncc3)c2O[C@@H]1CN(C)Cc1ccc(C(F)(F)F)cc1

solubility [3]: 100 µM (≈ 50.3 µg/mL)
IC50 (Trypanosoma cruzi [1]): 12 nM
SMILES: C[C@H]1CN([C@@H](C)CO)C(=O)c2cccc(NC(=O)c3ccncc3)c2O[C@@H]1CN(C)Cc1ccccc1

solubility [3]: 98 µM (≈ 58.3 µg/mL)
remaining at 1 h, 1 µM [4]: < 1%
IC50 (Trypanosoma cruzi [1]): 16 nM
IC50 (Trypanosoma cruzi [6]): 75 nM
Stability (Plasma): Unstable
SMILES: C[C@H](CO)N1C[C@H](C)[C@H](CN(C)Cc2ccc(Oc3ccccc3)cc2)Oc2c(NC(=O)c3ccncc3)cccc2C1=O
Activity (Trypanosoma cruzi [15]): Active
Activity (Trypanosoma cruzi [16]): Active
